Data: article PMC9053608 (RSC Advances, 2020)
Marks after values point to notes of the source that are not given here. Ends that are not written are not given here.

How the values were obtained:
[1] = system: young human fibroblast primary cell culture; assay: MTT cytotoxicity assay; assay type: cell-based; conditions: 37 °C, 5% FBS, mean ± SD (n = 3); for Cellular Viability (%), Fibroblast cells, 2 h: peptide 200 μg mL−1, 2 h; for Cellular Viability (%), Fibroblast cells, 24 h: peptide 200 μg mL−1, 24 h; for Cellular Viability (%), Fibroblast cells, 48 h: peptide 200 μg mL−1, 48 h
Outline: (§1)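 Cells (1 × 10^4 per well) adhered for 14 h at 37 °C in humidified 5% CO2. Medium was then replaced with equal volumes of supplemented RPMI (10%) and peptide solution (200–6.25 μg mL−1), giving 5% final FBS. After 2, 24 or 48 h, MTT (5 mg mL−1 stock) was added for 4 h at 37 °C. Formazan was dissolved in DMSO and read at A570; mean ± S.D., n = 3.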

MDA-MB-468 cells = assay: Morphologic changes by phase-contrast microscopy; assay type: cell-based, human; conditions: phase-contrast microscopy 20×, peptide at 134,61 μM, 24 h
Outline: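 MDA-MB-468 cells (ATCC HTB-132), 1 × 10^4 per well, were allowed to adhere for 14 h at 37 °C in 5% CO2. Medium was then replaced with supplemented RPMI plus test compound, giving 5% FBS final. Plates were incubated at 37 °C in 5% CO2, and cells were photographed before MTT addition. Untreated cells were recorded alongside.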

E. coli ATCC 25922 = assay: Antibacterial activity, microdilution assay; assay type: cell-based; conditions: microdilution (CLSI), 96-well, 24 h at 37 °C, absorbance 620 nm, n = 2
Outline: (§2)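 MIC by CLSI broth microdilution. Peptide solutions at 200, 100, 50, 25, 12.5 and 6.2 μg mL−1 were mixed 9:1 with bacterial inoculum (5 × 10^6 CFU mL−1). Plates were incubated 24 h at 37 °C and read at A620. […] Duplicate runs (n = 2).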

S. aureus ATCC 25923 = assay: Antibacterial activity, microdilution assay; assay type: cell-based; conditions: microdilution (CLSI), 96-well, 24 h at 37 °C, absorbance 620 nm, n = 2
Outline: as §2

[2] = system: breast cancer cell line MDA-MB-468; assay: MTT cytotoxicity assay; assay type: cell-based, human; conditions: 37 °C, 5% FBS, mean ± SD (n = 3); for Cellular Viability (%), MDA-MB-468 cells, 2 h: peptide 200 μg mL−1, 2 h; for Cellular Viability (%), MDA-MB-468 cells, 24 h: peptide 200 μg mL−1, 24 h; for Cellular Viability (%), MDA-MB-468 cells, 48 h: peptide 200 μg mL−1, 48 h
Outline: as §1

Row | Substance | Cellular Viability (%), Fibroblast cells, 2 h [1] | Cellular Viability (%), Fibroblast cells, 24 h [1] | Cellular Viability (%), Fibroblast cells, 48 h [1] | morphological changes in MDA-MB-468 cells (MDA-MB-468 cells) | MIC, E. coli ATCC 25922 (E. coli ATCC 25922) [µM] | MIC, S. aureus ATCC 25923 (S. aureus ATCC 25923) [µM] | Cellular Viability (%), MDA-MB-468 cells, 2 h [2] [%] | Cellular Viability (%), MDA-MB-468 cells, 24 h [2] [%] | Cellular Viability (%), MDA-MB-468 cells, 48 h [2] [%]
1 | RAQWRWQWR-NH2 [Peptide A2] | 100 ± 2 ^a % | 94 ± 2 ^a % | 87 ± 2 ^a % | significant morphological changes associated with the cytotoxic effect were not observed | 146 | 146 | 62 ± 4 | 63 ± 4 | 58 ± 6
2 | RWQWAWQWR-NH2 [Peptide A5] | 99 ± 1 ^a % | 81 ± 1 ^b % | 82 ± 1 ^a % | morphological changes were observed, acquiring rounded forms | – | 143 | 71 ± 8 | 62 ± 7 | 64 ± 4
3 | RWQWRAQWR-NH2 [Peptide A6] | 100 ± 2 ^a % | 88 ± 2 ^a % | 79 ± 4 ^a % | significant morphological changes associated with the cytotoxic effect were not observed | 37 | – | 55 ± 6 | 49 ± 5 | 52 ± 5
4 | RWQWRWAWR-NH2 [Peptide A7] | 96 ± 5 ^a % | 100 ± 1 ^a % | 79 ± 5 ^a % | morphological changes were observed, acquiring rounded forms | 18 | 140 | 59 ± 6 | 57 ± 3 | 56 ± 1
5 | RWQWRWQAR-NH2 [Peptide A8] | 100 ± 1 ^a % | 94 ± 1 ^a % | 85 ± 4 ^a % | significant morphological changes associated with the cytotoxic effect were not observed | 37 | 146 | 69 ± 5 | 62 ± 5 | 61 ± 6
6 | RWQWRWQWA-NH2 [Peptide A9] | 100 ± 4 ^a % | 98 ± 3 ^a % | 100 ± 3 ^a % | – | 143 | 143 | 64 ± 7 | 55 ± 6 | 65 ± 7
